Data: ChEMBL document CHEMBL3259620, “Structure-activity relationships and molecular modelling of new 5-arylidene-4-thiazolidinone derivatives as aldose reductase inhibitors and potential anti-inflammatory agents” (Eur J Med Chem, 2014)
Values belong to the molecule of their own block, whether it stands above or below them. Active and inactive are the calls of the source. No cut-off for these calls is given here.

Columns and labels:
[1] = target: Aldo-keto reductase family 1 member B1 (Bos taurus, UniProt P16116); experiment: Inhibition of bovine aldose reductase assessed as oxidation of NADPH
Summary of the method: (§1)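 AR purified from bovine lens (specific activity 1.2 U/mg), 5 mU per assay. Mixture of 0.25 M sodium phosphate pH 6.8, 4.67 mM D,L-glyceraldehyde, 0.11 mM NADPH, 0.38 M ammonium sulphate, 0.5 mM EDTA, 1% DMSO final. NADPH oxidation followed as absorbance decrease at 340 nm, 37 °C. IC50 by nonlinear fit to one-site competition log dose–inhibition curve.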

[2] = target: T1, Nuclear factor NF-kappa-B complex (Homo sapiens) (UniProt Q00653+P19838+Q04206); experiment: Inhibition of IFN-gamma/histamine-induced NF-kappaB activation in human NCTC-2544 cells assessed as inhibition of nuclear translocation at 10 uM after 48 hrs by Western blot analysis relative to sorbinil; format: cell-based
Summary of the method: (§2)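 NCTC 2544 keratinocytes kept at 37 °C in 95% air/5% CO2, medium with 10% foetal calf serum plus penicillin/streptomycin, plated 1.5 × 10⁶ per dish 24 h beforehand. Stimulated with 200 U/ml IFN-γ and 10^-4 M histamine while exposed to compound; after 48 h, lysates (50 µg protein) run in Western blots against NF-κB p50 (nuclear activated form) or iNOS, signal normalized to α-tubulin. Each experiment at least three times in triplicate, mean ± SEM.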

[3] = tested on: NCTC-2544; experiment: Antiinflammatory activity in human NCTC-2544 cells assessed as reduction of IFN-gamma/histamine-induced-induced iNOS expression at 10 to 20 uM after 48 hrs by Western blot analysis; format: functional, cell-based; summary of the method: as §2
[4] = target: T1, Nuclear factor NF-kappa-B complex (Homo sapiens); experiment: Inhibition of IFN-gamma/histamine-induced NF-kappaB activation in human NCTC-2544 cells assessed as inhibition of nuclear translocation at 10 to 20 uM after 48 hrs by Western blot analysis; format: cell-based; summary of the method: as §2
[5] = tested on: NCTC-2544; experiment: Antiinflammatory activity in human NCTC-2544 cells assessed as reduction of IFN-gamma/histamine-induced-induced iNOS expression at 20 uM after 48 hrs by Western blot analysis relative to control level; format: functional, cell-based; summary of the method: as §2
[6] = target: Aldo-keto reductase family 1 member B1 (Bos taurus) (UniProt P16116); experiment: Inhibition of bovine aldose reductase assessed as oxidation of NADPH at 50 uM; summary of the method: as §1

T1 sequence (P19838 whole entry, looked up): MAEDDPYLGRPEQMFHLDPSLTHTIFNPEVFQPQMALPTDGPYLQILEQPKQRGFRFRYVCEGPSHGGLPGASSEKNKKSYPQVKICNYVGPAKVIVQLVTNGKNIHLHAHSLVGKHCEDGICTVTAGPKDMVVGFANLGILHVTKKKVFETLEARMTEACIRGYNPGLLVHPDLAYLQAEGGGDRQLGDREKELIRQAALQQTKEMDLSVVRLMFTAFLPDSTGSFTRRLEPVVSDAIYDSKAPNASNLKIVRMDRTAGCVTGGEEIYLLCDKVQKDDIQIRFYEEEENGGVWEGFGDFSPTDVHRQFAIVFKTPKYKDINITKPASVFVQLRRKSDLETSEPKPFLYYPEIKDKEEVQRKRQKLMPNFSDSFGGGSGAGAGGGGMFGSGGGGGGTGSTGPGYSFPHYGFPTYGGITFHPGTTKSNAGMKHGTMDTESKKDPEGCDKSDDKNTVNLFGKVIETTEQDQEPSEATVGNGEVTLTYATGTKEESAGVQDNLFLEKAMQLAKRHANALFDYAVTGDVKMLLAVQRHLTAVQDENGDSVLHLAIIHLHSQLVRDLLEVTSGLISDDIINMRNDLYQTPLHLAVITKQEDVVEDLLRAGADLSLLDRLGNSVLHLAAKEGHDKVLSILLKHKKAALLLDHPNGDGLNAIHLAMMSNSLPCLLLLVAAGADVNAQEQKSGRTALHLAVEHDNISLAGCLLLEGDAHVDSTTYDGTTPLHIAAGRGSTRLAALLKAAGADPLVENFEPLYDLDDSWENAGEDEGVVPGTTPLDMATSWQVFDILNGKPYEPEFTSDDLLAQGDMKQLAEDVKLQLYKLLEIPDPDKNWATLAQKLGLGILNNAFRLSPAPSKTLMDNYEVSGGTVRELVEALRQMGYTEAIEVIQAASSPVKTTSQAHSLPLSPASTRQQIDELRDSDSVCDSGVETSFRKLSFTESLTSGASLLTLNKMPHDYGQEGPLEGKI
T1 sequence (Q00653 whole entry, looked up): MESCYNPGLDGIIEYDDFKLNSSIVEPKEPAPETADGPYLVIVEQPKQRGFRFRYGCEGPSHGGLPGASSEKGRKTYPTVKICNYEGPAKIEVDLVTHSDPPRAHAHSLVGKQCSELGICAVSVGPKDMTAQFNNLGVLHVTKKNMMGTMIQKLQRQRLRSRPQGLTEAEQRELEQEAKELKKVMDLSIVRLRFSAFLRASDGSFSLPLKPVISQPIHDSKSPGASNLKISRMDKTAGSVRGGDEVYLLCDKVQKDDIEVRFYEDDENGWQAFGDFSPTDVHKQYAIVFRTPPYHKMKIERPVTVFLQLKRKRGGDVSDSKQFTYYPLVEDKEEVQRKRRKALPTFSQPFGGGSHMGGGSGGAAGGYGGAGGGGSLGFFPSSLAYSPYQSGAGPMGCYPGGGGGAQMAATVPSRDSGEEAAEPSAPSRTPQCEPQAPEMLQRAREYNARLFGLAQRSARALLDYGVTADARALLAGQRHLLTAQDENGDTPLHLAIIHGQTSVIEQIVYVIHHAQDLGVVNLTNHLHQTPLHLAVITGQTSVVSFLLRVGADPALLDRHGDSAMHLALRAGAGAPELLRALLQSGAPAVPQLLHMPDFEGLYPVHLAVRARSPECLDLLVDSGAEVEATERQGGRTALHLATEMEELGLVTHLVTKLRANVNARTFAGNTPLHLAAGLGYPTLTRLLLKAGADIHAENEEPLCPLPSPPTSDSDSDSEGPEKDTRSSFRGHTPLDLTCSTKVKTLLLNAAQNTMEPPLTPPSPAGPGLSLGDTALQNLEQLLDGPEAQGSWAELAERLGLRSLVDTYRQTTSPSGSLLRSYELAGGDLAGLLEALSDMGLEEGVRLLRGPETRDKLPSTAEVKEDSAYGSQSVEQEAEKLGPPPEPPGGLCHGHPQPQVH
T1 sequence (Q04206 whole entry, looked up): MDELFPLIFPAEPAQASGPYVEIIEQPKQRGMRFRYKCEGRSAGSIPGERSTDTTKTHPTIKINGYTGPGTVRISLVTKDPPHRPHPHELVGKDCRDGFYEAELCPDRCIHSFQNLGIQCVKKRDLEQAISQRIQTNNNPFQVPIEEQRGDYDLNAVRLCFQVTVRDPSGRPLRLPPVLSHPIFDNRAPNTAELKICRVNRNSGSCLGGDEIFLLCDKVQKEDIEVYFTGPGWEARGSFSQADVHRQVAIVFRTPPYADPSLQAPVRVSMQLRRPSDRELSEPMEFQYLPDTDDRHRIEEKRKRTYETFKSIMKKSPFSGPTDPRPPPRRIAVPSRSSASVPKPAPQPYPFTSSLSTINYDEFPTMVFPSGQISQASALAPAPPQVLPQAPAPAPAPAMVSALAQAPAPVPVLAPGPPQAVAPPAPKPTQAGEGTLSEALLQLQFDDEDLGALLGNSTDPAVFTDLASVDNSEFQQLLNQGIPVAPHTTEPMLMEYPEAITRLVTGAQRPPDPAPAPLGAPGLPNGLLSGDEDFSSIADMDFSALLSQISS

IC50 [1]: 11600 nM
Structure (SMILES): COc1cc(/C=C2\SC(=S)NC2=O)ccc1OCC(N)=O

IC50 [1]: 33900 nM
Structure (SMILES): COc1cc(/C=C2\SC(=O)NC2=O)ccc1OCC(N)=O

IC50 [1]: 520 nM
Structure (SMILES): COc1ccc(/C=C2\SC(=O)N(CC(=O)O)C2=O)cc1OCC(N)=O

inhibition [2]: Active
IC50 [1]: 130 nM
NF-kappaB nuclear translocation inhibition (active/not active) [4]: Active
Structure (SMILES): COc1ccc(/C=C2\SC(=S)N(CC(=O)O)C2=O)cc1OCC(N)=O
inhibition [5]: Active
inhibition [3]: Active

IC50 [1]: 9200 nM
NF-kappaB nuclear translocation inhibition (active/not active) [4]: inactive
Structure (SMILES): COc1ccc(/C=C2\SC(=S)NC2=O)cc1OCC(N)=O
inhibition [5]: Active
inhibition [3]: Active

IC50 [1]: 22600 nM
Structure (SMILES): COc1ccc(/C=C2\SC(=O)NC2=O)cc1OCC(N)=O

IC50 [1]: 21500 nM
Structure (SMILES): NC(=O)COc1cccc(/C=C2\SC(=O)NC2=O)c1

Second part, the molecule before the results:

Structure (SMILES): COc1cc(/C=C2\SC(=O)N(CC(=O)O)C2=O)ccc1OCC(N)=O
IC50 [1]: 500 nM

Structure (SMILES): NC(=O)COc1ccc(/C=C2\SC(=S)N(CC(=O)O)C2=O)cc1
IC50 [1]: 130 nM

Structure (SMILES): O=C1NC(=O)[C@@]2(CCOc3ccc(F)cc32)N1
inhibition [2]: Active

Structure (SMILES): NC(=O)COc1ccc(/C=C2\SC(=O)N(CC(=O)O)C2=O)cc1
IC50 [1]: 560 nM

Structure (SMILES): NC(=O)COc1cccc(/C=C2\SC(=S)N(CC(=O)O)C2=O)c1
inhibition [3]: inactive
inhibition [2]: Active
IC50 [1]: 130 nM
NF-kappaB nuclear translocation inhibition (active/not active) [4]: Active

Structure (SMILES): NC(=O)COc1cccc(/C=C2\SC(=O)N(CC(=O)O)C2=O)c1
IC50 [1]: 1010 nM

Structure (SMILES): COc1cc(/C=C2\SC(=S)N(CC(=O)O)C2=O)ccc1OCC(N)=O
inhibition [3]: Active
inhibition [2]: Active
IC50 [1]: 110 nM
NF-kappaB nuclear translocation inhibition (active/not active) [4]: Active

Structure (SMILES): NC(=O)COc1ccc(/C=C2\SC(=O)NC2=O)cc1
inhibition [6]: 40%

Structure (SMILES): NC(=O)COc1cccc(/C=C2\SC(=S)NC2=O)c1
inhibition [5]: Active
inhibition [3]: Active
IC50 [1]: 8650 nM
NF-kappaB nuclear translocation inhibition (active/not active) [4]: inactive

Structure (SMILES): NC(=O)COc1ccc(/C=C2\SC(=S)NC2=O)cc1
inhibition [6]: 34%
